MEKK3 PB1 HTS – raises or lowers MEK5 binding to the human MEKK3 PB1 domain. Q99759. bead-based flow cytometry, Alexa488-MEK5 binding to MEKK3; actives lie on both sides; 0 = blocked by unlabeled MEK5, 100 = vehicle. binding response (% of control), % at 10 µM. 1.4% of 290,000 active;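 active = binding response more than 3 SD above or below the average of its plate-row segment, actives on both sides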;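 also: Alexa488 bead fluorescence after subtracting the streptavidin-only scavenger bead signal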
Target sequence (Q99759 whole entry, looked up, the tested form may be a part): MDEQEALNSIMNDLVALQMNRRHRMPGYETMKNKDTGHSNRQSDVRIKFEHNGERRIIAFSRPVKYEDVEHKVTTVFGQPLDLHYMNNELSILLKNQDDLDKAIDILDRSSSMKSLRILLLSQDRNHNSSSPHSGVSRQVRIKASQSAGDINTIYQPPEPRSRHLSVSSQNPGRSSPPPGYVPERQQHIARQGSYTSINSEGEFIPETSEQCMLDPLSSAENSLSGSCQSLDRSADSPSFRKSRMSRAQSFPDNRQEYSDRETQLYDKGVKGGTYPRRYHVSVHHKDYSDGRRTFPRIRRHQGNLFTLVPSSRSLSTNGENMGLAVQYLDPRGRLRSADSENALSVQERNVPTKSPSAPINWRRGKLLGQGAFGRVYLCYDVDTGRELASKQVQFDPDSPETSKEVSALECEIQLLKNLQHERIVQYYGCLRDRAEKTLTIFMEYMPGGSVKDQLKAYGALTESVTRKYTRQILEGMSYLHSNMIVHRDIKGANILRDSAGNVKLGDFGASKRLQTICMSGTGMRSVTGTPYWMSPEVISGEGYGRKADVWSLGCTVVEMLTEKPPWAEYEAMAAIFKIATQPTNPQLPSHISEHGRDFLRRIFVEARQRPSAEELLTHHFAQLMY
MEKK2mut PB1 HTS – signal of MEK5 binding to mutant human MEKK2 PB1 domain | bead flow cytometry, Alexa488-MEK5 binding to MEKK2 mutant | percent response, % at 10 µM | 0.35% of 290,000 active; in the data active = percent response above about 24%, passing the limit was not always enough
MEKK2 WT-MEK5 – raises or lowers MEK5 binding to wildtype human MEKK2 PB1 domain | bead flow cytometry, Alexa488-MEK5 binding to MEKK2 WT; actives lie on both sides | AID 1531 | Q9Y2U5 | 1.1% of 290,000 active | binding response (% of control), % at 10 µM; in the data active = binding response below about 67% or above about 130%
Lipid droplet – hepatic lipid droplet formation modulation | AML12 mouse hepatocytes, oleate lipid droplets, BODIPY imaging | inhibition, % at 6.5 µM | 0.4% of 240,000 active | AID 1656;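 active = lipid droplet intensity inhibited by at least 50%, with more than 500 cells counted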
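Test system: AML12 hepatocytes (mouse); reagent: oleate loading, 100 µM; dosing: one dose, 6.5 µM compound; incubation: overnight exposure; signal: fluorescence imaging, 20x objective, two fields per well; read-out basis: % inhibition of corrected integrated BODIPY droplet signal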
MEKK2wt confirm – raises or lowers MEK5 binding to wildtype human MEKK2, retest. binding response (% of control), % at 10 µM. AID 1892. shares compounds with MEKK3 PB1 HTS. bead flow cytometry, Alexa488-MEK5 binding to MEKK2 WT; actives lie on both sides. 2.4% of 5,900 active; in the data active = binding response below about 16% or above about 210%; inactive = in between
MEKK2mut confirm – signal of MEK5 binding to mutant human MEKK2, retest | shares compounds with MEKK3 PB1 HTS | bead flow cytometry, Alexa488-MEK5 binding to MEKK2 mutant | percent response, % at 10 µM | 2% of 5,900 active; in the data active = percent response mostly above about 71%, no sharp cut-off; inactive = mostly below about 38%;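 also: higher means compound restores mutant binding toward wildtype level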
MEKK3-MEK5 inh – MEKK3-MEK5 PB1 inhibition, single concentration confirmation; AID 1894; bead flow cytometry, Alexa488-MEK5 binding to MEKK3; active compounds read low; binding response (% of control), % at 10 µM; 1.8% of 5,900 active; shares compounds with MEKK3 PB1 HTS;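 active = binding response below 72% of control, or above a set upper limit, though filed actives all read lower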;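 also: 100% = DMSO only wells and 0% = binding blocked by excess unlabeled MEK5; lower values mean stronger disruption of MEK5 binding to MEKK3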
* marks the source's active call; other numbers are inactive results; · = not tested or not shown; [ ] = another dose, or the depositor's remark. Sampled rows, rich in hits. Any-hit rate of the full collection: about 2.6%.

SMILES	MEKK3 PB1 HTS	MEKK2mut PB1 HTS	MEKK2 WT-MEK5	Lipid droplet	MEKK2wt confirm	MEKK2mut confirm	MEKK3-MEK5 inh
CN(C)CCCN1c2ccccc2Sc2ccc(C(F)(F)F)cc21	112.0	13.0	154.0*	0.3	144.0	26.0	106.0
C=C(C)COc1ccc(-c2n[nH]c(C)c2-c2ccc(OC)cc2)c(O)c1	83.0	9.0	121.0	·	·	·	·
CCc1cc(=O)oc2c(C)c(OCC(=O)N3CCC(C(=O)O)CC3)ccc12	104.0	5.0	104.0	5.8	·	·	·
CC1CC(C)CN(CCCNC(=O)c2ccc3c(c2)NC(=O)C(N2CCCCC2)S3)C1 (stereo not drawn)	104.0	10.0	116.0	1.3	·	·	·
CCOC(=O)c1cc(S(=O)(=O)Nc2ccc(OC)cc2OC)cn1C	101.0	1.0	105.0	-14.5	·	·	·
Cc1ccc(-c2csc(NC(=O)C[n+]3cc(-c4ccc(C)cc4)n4c3CCC4)n2)cc1	104.0	3.0	141.0*	24.7	207.0*	63.0	109.0
COc1cc(NC(=O)c2cccc(Cl)c2)ccc1NC(=O)c1cccs1	133.0*	0.0	116.0	9.1	102.0	-30.0	94.0
CCC(C)Sc1nnc(NS(=O)(=O)Cc2ccccc2)s1 (stereo not drawn)	100.0	6.0	97.0	-3.9	·	·	·
OCC[C@@H]1C[C@@H](O)[C@H](O)[C@]2(CCc3ccccc3O2)O1	102.0	-5.0	99.0	6.3	·	·	·
COc1ccccc1C1CN=NC12CCCc1ccccc1C2=O (stereo not drawn)	24.0*[inhibitor]	-13.0	33.0*[inhibitor]	·	106.0	5.0	103.0
Cc1ccc(P(=O)(CSC(=N)N)c2ccc(C)cc2)cc1	133.0*	2.0	108.0	-24.3	101.0	-7.0	100.0
COc1ccc(NC(=O)Cc2c(SC)c3ccccc3n2Cc2ccccc2)cc1	160.0*	1.0	109.0	40.0	98.0	-3.0	100.0
COc1ccccc1N1CCN(C2CCCN(C(=O)c3ccsc3)C2)CC1 (stereo not drawn)	104.0	5.0	107.0	-7.1	·	·	·
COCCN(C)Cc1cn(-c2ccc(F)cc2F)nc1-c1ccccc1C	100.0	3.0	102.0	5.0	·	·	·
Cc1cc(NC(=O)CCSc2ccccc2)ccc1Br	133.0*	-1.0	113.0	15.5	104.0	-4.0	105.0
CC(C)Cn1cnc2c1c(=O)[nH]c(=O)n2Cc1ccccc1	101.0	3.0	99.0	-0.8	·	·	·
Clc1ccc(-c2nc(/C=N/N3CCOCC3)c3ccccn23)cc1	103.0	3.0	104.0	4.8	·	·	·
CCCc1ccc(Oc2cn[nH]c2-c2ccc(O)c(C)c2O)cc1	123.0*	3.0	105.0	2.3	97.0	-9.0	96.0
CN(C)/N=C/c1c(O)ccc2ccccc12	106.0	7.0	108.0	16.8	·	·	·
O=C(CSc1ccc(-c2ccco2)nn1)NCc1ccccc1Cl	135.0*	1.0	109.0	-36.6	103.0	1.0	102.0
O=C(Cc1cccc2ccccc12)N/N=C/c1ccncc1	100.0	-7.0	97.0	-3.7	·	·	·
CCn1c(C)[n+](Cc2ccccc2)c2ccc(C(=O)OC)cc21	103.0	4.0	106.0	-1.9	·	·	·
Clc1cc(Cl)c(OCCCCn2cncn2)c(Cl)c1	98.0	4.0	99.0	-4.4	·	·	·
COc1ccc2cc(C(C)C(=O)Nc3cccc(S(=O)(=O)N(C)C)c3)ccc2c1 (stereo not drawn)	101.0	-2.0	108.0	21.3	·	·	·
COc1ccc(CN2CCNC(=O)C2CC(=O)NCCC2=CCCCC2)c(F)c1 (stereo not drawn)	104.0	9.0	114.0	-8.3	·	·	·
SMILES	MEKK3 PB1 HTS	MEKK2mut PB1 HTS	MEKK2 WT-MEK5	Lipid droplet	MEKK2wt confirm	MEKK2mut confirm	MEKK3-MEK5 inh
COc1ccc(Cl)cc1NC(=S)NCCCN1CCCC1=O	46.0*[inhibitor]	-14.0	63.0	1.5	99.0	2.0	98.0
O=C(Nc1ccccc1Cl)C1CC(=O)n2c(nc3ccccc32)N1 (stereo not drawn)	102.0	-6.0	97.0	4.4	·	·	·
CN1CCN(c2ccc(Cl)cc2NC(=O)CCN2C(=O)c3ccccc3C2=O)CC1	108.0	0.0	171.0*	-2.0	155.0	34.0	101.0
COCCCn1c(-c2ccc(Cl)cc2)n[nH]c1=S	108.0	6.0	109.0	1.7	·	·	·
COc1ccc(S(=O)(=O)N2CCC(C(=O)NCCc3ccc4c(c3)OCO4)CC2)cc1	48.0*[inhibitor]	-26.0	56.0	·	106.0	-1.0	102.0
COc1cccc(NC(=O)Cn2c(=O)n(C)c(=O)c3sc4c(c32)COC(C)(C)C4)c1	102.0	-4.0	103.0	-34.5	·	·	·
COc1ccc(CC(=O)NNc2ncnc3c2cnn3-c2ccccc2)cc1	136.0*	0.0	103.0	1.2	89.0	-2.0	97.0
COC(=O)N1N=C(c2ccccc2)CC1(O)C(F)(F)F (stereo not drawn)	0.0*[inhibitor]	-39.0	-5.0*[inhibitor]	·	97.0	-4.0	102.0
Cc1nn(C)c(NC(=O)c2ccc(Cl)cc2Cl)c1Br	97.0	2.0	98.0	·	·	·	·
COc1ccc(C(=O)C[n+]2cccc3cc(C)ccc32)cc1	97.0	241.0*	·	7.2	104.0	-5.0	99.0
COc1ccccc1N1CCN(S(=O)(=O)c2cc(Br)cnc2N)CC1	100.0	-3.0	99.0	5.8	·	·	·
NC(=O)SC/C(=N\S(=O)(=O)c1ccccc1)Nc1ccccc1	102.0	2.0	101.0	·	·	·	·
COc1ccc(S(=O)(=O)Nc2ccc(S(=O)(=O)NCC3CCCO3)cc2)cc1 (stereo not drawn)	97.0	6.0	105.0	7.9	·	·	·
CCN1/C(=C/C(C)=C/c2sc3ccccc3[n+]2CC)Sc2ccccc21	25.0*[inhibitor]	-46.0	1.0*[inhibitor]	-82.1	2.0*[inhibitor]	-39.0	44.0*
O=C(O)Cc1ccc(NC(=S)Nc2ccc(Br)cc2Cl)cc1	105.0	5.0	103.0	0.6	·	·	·
Cc1ccc(Oc2nc3ccccn3c(=O)c2/C=C(\C#N)C(=O)Nc2c(C)n(C)n(-c3ccccc3)c2=O)c(C)c1	74.0*[inhibitor]	-1.0	97.0	7.2	111.0	16.0	104.0
COc1cccc(C(=O)Nc2cc(NC(=O)c3cccs3)ccc2C)c1OC	109.0	24.0*	106.0	-2.5	104.0	4.0	105.0
COc1ccc(S(=O)(=O)NCC2CCCN(Cc3cccnc3)C2)cc1 (stereo not drawn)	89.0	-4.0	56.0*[inhibitor]	4.1	99.0	-1.0	95.0
N#Cc1nc(COc2ccc(-c3ccccc3)cc2)oc1NCCCN1CCOCC1	107.0	20.0	140.0*	·	144.0	31.0	104.0
COc1cc(C(=S)N2CCCCC2)ccc1OCC(=O)N1CCCC1	124.0*	5.0	118.0	4.8	99.0	-2.0	104.0
CC(C)(C)n1nnnc1C(c1cccs1)N(Cc1ccccc1)Cc1cccnc1 (stereo not drawn)	105.0	1.0	105.0	-12.9	·	·	·
c1ccc(COc2cccc(CN3CCCCC3)c2)cc1	101.0	2.0	108.0	·	·	·	·
Cc1cccc(C(=O)Nc2cccc3c2CCCC3)c1	97.0	1.0	101.0	2.2	·	·	·
C=CCNC(=O)c1c(Cl)nc(C)c([N+](=O)[O-])c1C	155.0*	2.0	112.0	5.3	97.0	-1.0	100.0

Bioassay records (PubChem BioAssay)
